From PubChem
WT yeast gro inh – growth inhibition of WT yeast, mitochondrial fusion screen | mitochondrial fusion phenotypic screen, WT strain | inhibition, % at 10 µM | 190,000 compounds, 2.1% hits | AID 1362; in the data active = inhibition above about 58%; tested in S. cerevisiae
RAM inhibit – yeast RAM network inhibition; inhibition, % at 50 µM; AID 868; S. cerevisiae dse1pr::URA3 reporter, 5-FOA growth OD615, 2 d; analog-sensitive cbk1-as2 kinase mutant strain; 190,000 compounds, 1.8% hits;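 active = inhibition above a set limit, 3 SD over mean compound inhibition, cut at about 8.4% in these data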;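 note: 0% = DMSO-only wells with no growth and 100% = 10 µM 1-NA-PP1 full growth; inhibition rescues growth on 5-FOA so higher OD means more RAM inhibition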
ABCB1 block – human ABCB1 inhibition, ABCG2 as counter-screen; P08183; CCRF-Adr cells, JC-1 efflux, flow cytometry; inhibition, % at 6.6 µM; 190,000 compounds, 0.067% hits; AID 1326; in the data active = inhibition above about 40%;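 note: 0% = vehicle and 100% = reference inhibitor; higher value means more JC-1 retained so stronger ABCB1 efflux block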
Target sequence (P08183 whole entry, looked up): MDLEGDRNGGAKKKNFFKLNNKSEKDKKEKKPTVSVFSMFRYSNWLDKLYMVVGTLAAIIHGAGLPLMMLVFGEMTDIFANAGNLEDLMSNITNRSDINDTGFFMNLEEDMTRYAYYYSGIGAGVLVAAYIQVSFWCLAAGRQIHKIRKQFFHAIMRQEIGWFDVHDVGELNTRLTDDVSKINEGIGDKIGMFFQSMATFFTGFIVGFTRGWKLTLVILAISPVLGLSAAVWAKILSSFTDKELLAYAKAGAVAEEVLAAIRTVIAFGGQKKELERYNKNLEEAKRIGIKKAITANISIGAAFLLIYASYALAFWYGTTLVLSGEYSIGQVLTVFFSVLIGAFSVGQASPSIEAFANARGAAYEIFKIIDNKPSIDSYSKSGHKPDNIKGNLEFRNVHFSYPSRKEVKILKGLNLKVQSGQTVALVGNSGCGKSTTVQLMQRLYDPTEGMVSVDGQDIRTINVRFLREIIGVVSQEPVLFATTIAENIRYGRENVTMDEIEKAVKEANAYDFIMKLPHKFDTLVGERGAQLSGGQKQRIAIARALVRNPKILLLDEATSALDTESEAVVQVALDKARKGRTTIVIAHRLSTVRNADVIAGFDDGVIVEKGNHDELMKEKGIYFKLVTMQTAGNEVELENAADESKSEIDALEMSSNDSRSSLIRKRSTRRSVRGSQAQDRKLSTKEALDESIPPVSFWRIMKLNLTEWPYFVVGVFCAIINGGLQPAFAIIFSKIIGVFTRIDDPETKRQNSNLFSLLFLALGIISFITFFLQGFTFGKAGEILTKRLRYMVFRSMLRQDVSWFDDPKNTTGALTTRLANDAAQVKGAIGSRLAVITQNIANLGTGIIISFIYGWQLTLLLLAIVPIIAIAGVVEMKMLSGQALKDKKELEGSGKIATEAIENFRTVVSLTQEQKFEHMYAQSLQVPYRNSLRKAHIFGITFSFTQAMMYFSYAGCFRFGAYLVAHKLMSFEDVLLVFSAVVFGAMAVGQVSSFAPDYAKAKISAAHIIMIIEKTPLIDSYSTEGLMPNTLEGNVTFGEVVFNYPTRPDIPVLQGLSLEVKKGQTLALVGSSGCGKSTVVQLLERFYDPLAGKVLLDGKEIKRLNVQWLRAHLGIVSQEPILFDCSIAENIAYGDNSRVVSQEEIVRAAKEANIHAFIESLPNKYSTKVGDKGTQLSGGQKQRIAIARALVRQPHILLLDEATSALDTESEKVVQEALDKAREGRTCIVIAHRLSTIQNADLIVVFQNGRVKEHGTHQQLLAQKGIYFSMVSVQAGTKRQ
L major viab – reduces viability of Leishmania major promastigotes; 200,000 compounds, 9% hits; resazurin fluorescence viability; AID 1063; inhibition, % at 10 µM; in the data active = inhibition above about 50%;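 note: promastigotes grown with compound for 44 hours at 28 °C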
ABCG2 block – blocks JC-1 efflux by human ABCG2 transporter. 190,000 compounds, 0.1% hits. IgMXP3 cells, flow cytometry. inhibition, % at 6.6 µM. Q9UNQ0;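 active = inhibition above 80%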;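 note: 0% = DMSO and 100% = nicardipine control wells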
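Incubation: cells with compound and JC-1, 10 min at 25 °C, rotating, no wash / Test system: IgMXP3 (ABCG2) plus far-red-tagged CCRF-Adr (ABCB1) cells / Compound dosing: one concentration, 6.6 µM final / Also added: JC-1 fluorescent substrate / Evaluation: efflux inhibition in percent versus controls / Detection: flow cytometry, 530 nm JC-1 signal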
* hit, by the source's call. Compounds with a hit are over-represented: about 12% of the library has one in this group of screens.

For O=C(Nc1ccc(N2CCCCC2)c(Cl)c1)c1ccc(N2CCOCC2)c([N+](=O)[O-])c1 the results were WT yeast gro inh 1, RAM inhibit 1, ABCB1 block -3, L major viab 93* and ABCG2 block -1.
O=C(C[n+]1ccc(C(=O)NCc2ccccc2)cc1)c1ccc(OC(F)F)cc1 was read as WT yeast gro inh -1, RAM inhibit 0, ABCB1 block 2, L major viab -4 and ABCG2 block 18.
Screening COc1ccc(CNC(=O)COC(=O)/C=C/c2cccs2)cc1 returned WT yeast gro inh -1, RAM inhibit 3, ABCB1 block 14, L major viab -7 and ABCG2 block 25.
`O=C1CN(C(=O)COC(=O)c2ccc[n+]([O-])c2)c2ccccc2N1` gave WT yeast gro inh 4, RAM inhibit 4, ABCB1 block 0, L major viab 14 and ABCG2 block 1.
CCN(CC)CCCNC(=S)Nc1ccc(Br)cc1 was read as WT yeast gro inh 0, RAM inhibit 1, ABCB1 block 0, L major viab 83* and ABCG2 block 0.
Cn1c(CN2CCCCC2)nc2cc(NC(=O)c3cccs3)ccc21 was read as WT yeast gro inh 18, RAM inhibit 1, ABCB1 block 1, L major viab 13 and ABCG2 block 4.
Screening CCNC(=O)NC(=O)CN(C)c1ccccc1 returned WT yeast gro inh -25, RAM inhibit 0, ABCB1 block 0, L major viab -5 and ABCG2 block 0.
`O=C(CN1CCN(C2CCCCC2)CC1)Nc1ccccc1-c1ccccc1` gave WT yeast gro inh 9, RAM inhibit 1, ABCB1 block 1, L major viab 59* and ABCG2 block 3.
C=CCc1cc(Cl)ccc1OCCNCCN1CCOCC1 was read as WT yeast gro inh 20, RAM inhibit 2, ABCB1 block 0, L major viab 95* and ABCG2 block 2.
Screening Cc1ccc(-c2ncccc2OC(=O)C23CC4CC(CC(C4)C2)C3)cc1 returned WT yeast gro inh 73*, RAM inhibit 4, ABCB1 block 0, L major viab 1 and ABCG2 block 1.
For CCN(CC)S(=O)(=O)c1ccc(N/N=C/c2cc(OC)ccc2O)nc1 the results were WT yeast gro inh 9, RAM inhibit 2, ABCB1 block -5 and L major viab 92*.
For COc1ccc(C=O)cc1COc1c(F)c(F)cc(F)c1F the results were WT yeast gro inh -11, RAM inhibit 2, ABCB1 block 1, L major viab 99* and ABCG2 block 18.
O=C(NC(=S)Nc1nc2c(s1)CSc1ccccc1-2)c1ccccc1 was read as WT yeast gro inh 83*, RAM inhibit 4, ABCB1 block 0, L major viab 38 and ABCG2 block 0.
For Cn1c(=N)n(CC(=O)c2ccc(Br)s2)c2ccccc21 the results were WT yeast gro inh 12, RAM inhibit -1, ABCB1 block 0, L major viab 84* and ABCG2 block 1.
Screening CSc1cccc(CN2CCC(CO)(Cc3cccc(C(F)(F)F)c3)CC2)c1 returned WT yeast gro inh 57, RAM inhibit 0, ABCB1 block 1, L major viab 81* and ABCG2 block 3.
O=C(NCCC1=CCCCC1)C(=O)NCC1OCCCN1S(=O)(=O)c1ccc(F)cc1 (stereo not drawn) was read as WT yeast gro inh 1, RAM inhibit 0, ABCB1 block 1, L major viab 96* and ABCG2 block 4.
Screening CCOC(=O)C1(CCOC)CCN(Cc2ccc(COC)o2)CC1 returned WT yeast gro inh -7, RAM inhibit 0, ABCB1 block 1, L major viab -3 and ABCG2 block 0.
Screening CC(=O)Nc1ccc(S(=O)(=O)N2c3ccccc3C(C)=CC2(C)C)cc1 returned WT yeast gro inh -10, RAM inhibit 0, ABCB1 block 0, L major viab 100* and ABCG2 block 0.
For O=C(CSc1nccc(=O)[nH]1)Nc1ccc(Br)c(Cl)c1 the results were WT yeast gro inh 4, RAM inhibit 4, ABCB1 block 0, L major viab -12 and ABCG2 block 4.
`C(=N\n1cnnc1)/c1cccc(Oc2ccccc2)c1` gave WT yeast gro inh 46, RAM inhibit 1, ABCB1 block 1, L major viab 20 and ABCG2 block 3.
COc1cc(N/N=C(\C)c2ccc(O)c(C)c2)nc(-c2ccccc2)n1 was read as WT yeast gro inh 92, RAM inhibit 2, ABCB1 block 0, L major viab 9 and ABCG2 block 4.
COc1ccc(CCNC(=O)c2cc(-c3cc(C)ccc3O)n[nH]2)cc1OC was read as WT yeast gro inh 20, RAM inhibit 7, ABCB1 block 0, L major viab 89* and ABCG2 block 5.
For NC1=NC(=O)/C(=C/c2c(OS(=O)(=O)c3ccc(Cl)cc3)ccc3ccccc23)S1 the results were WT yeast gro inh 5, RAM inhibit 7, ABCB1 block 0, L major viab 61* and ABCG2 block -1.
Screening S=c1[nH]nc(-c2ccccn2)n1/N=C/c1ccccc1 returned WT yeast gro inh 0, RAM inhibit 0, ABCB1 block -1, L major viab 38 and ABCG2 block -5.
Screening Cc1ccccc1CN1C[C@@H]2C[C@@H](c3cnc(N4CCOCC4)s3)N3CCC[C@@]23C1=O returned WT yeast gro inh 10, RAM inhibit 0, ABCB1 block 0, L major viab -8 and ABCG2 block -1.
Screening C=CCN(CC=C)C(=S)NC(=O)c1ccc(C)c(Br)c1 returned WT yeast gro inh 51, RAM inhibit 1, ABCB1 block 0, L major viab 18 and ABCG2 block 3.
CCc1ccc(NC(=O)C(=O)NCc2ccccn2)cc1 was read as WT yeast gro inh 4, RAM inhibit -1, ABCB1 block 0, L major viab 10 and ABCG2 block 0.
For O=C(CC1S/C(=N/N=C/c2c[nH]c3ccc(OCc4ccccc4)cc23)NC1=O)Nc1ccccc1 (stereo not drawn) the results were WT yeast gro inh 9, RAM inhibit 3, ABCB1 block 1, L major viab -7 and ABCG2 block -11.
Screening COC(=O)c1sc(-c2ccccc2)cc1NC(=O)c1ccc(F)cc1 returned WT yeast gro inh 3, RAM inhibit 3, ABCB1 block 0, L major viab -5 and ABCG2 block 4.
`CCC(C(=O)NCc1ccco1)N(C(=O)CNS(=O)(=O)c1ccccc1)C1CCCCC1` (stereo not drawn) gave WT yeast gro inh 3, RAM inhibit 1, ABCB1 block 1, L major viab 40 and ABCG2 block 1.
